In ChEMBL document CHEMBL4354843, “Structure-Based Design of a Potent and Selective Covalent Inhibitor for SRC Kinase That Targets a P-Loop Cysteine” (J Med Chem, 2020) one finds Activity data, which are given here for one compound.

The target in assay [1] is Casein kinase I isoform alpha (Homo sapiens) (UniProt P48729). In words: Binding affinity to wild-type human partial length CSNK1A1 (M1 to L450 residues) expressed in mammalian expression system assessed as residual binding level at 1 uM by Kinomescan method relative to control. The essentials:
(§1)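 Active-site-directed competition binding panel of 468 kinases (KinomeScan), compound at 1 μM. The read-out is kinase remaining bound, given as a percentage of the DMSO control. […]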

Assay [2] addresses Ephrin type-A receptor 3 (Homo sapiens) (UniProt P29320). Kind of assay: Binding affinity to wild-type human partial length EPHA3 (D604 to K889 residues) expressed in bacterial expression system assessed as residual binding level at 1 uM by Kinomescan method relative to control. The essentials: as §1
Assay [3] concerns the target Receptor tyrosine-protein kinase erbB-2 (Homo sapiens) (UniProt P04626). Kind of assay: Binding affinity to wild-type human partial length ERBB2 (K646 to V1225 residues) expressed in mammalian expression system assessed as residual binding level at 1 uM by Kinomescan method relative to control. The essentials: as §1
Assay [4] deals with Mast/stem cell growth factor receptor Kit (Homo sapiens) (UniProt P10721). Kind of assay: Binding affinity to wild-type human partial length autoinhibited KIT (Y545 to D952 residues) expressed in mammalian expression system assessed as residual binding level at 1 uM by Kinomescan method relative to control.
Assay [5] has as its target Serine/threonine-protein kinase WNK2 (Homo sapiens) (UniProt Q9Y3S1). Kind of assay: Binding affinity to wild-type human partial length WNK2 (V47 to D482 residues) expressed in mammalian expression system assessed as residual binding level at 1 uM by Kinomescan method relative to control. The essentials: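 Active site-directed competition binding panel (KinomeScan, 468 kinases). Test compound at 1 μM. Read-out is kinase binding remaining versus DMSO control, expressed as percent of control. Scores above 35% are treated as weak binding.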

Assay [6] addresses NUAK family SNF1-like kinase 2 (Homo sapiens) (UniProt Q9H093). In words: Binding affinity to wild-type human partial length SNARK (P22 to A333 residues) expressed in mammalian expression system assessed as residual binding level at 1 uM by Kinomescan method relative to control.
In assay [7] the target is Mitogen-activated protein kinase 1 (Homo sapiens) (UniProt P28482). In words: Binding affinity to wild-type human full length ERK2 (M1 to S360 residues) expressed in bacterial expression system assessed as residual binding level at 1 uM by Kinomescan method relative to control. The gist of the method:
(§2)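 Active-site-directed KinomeScan competition binding panel covering 468 kinases, compound tested at 1 μM. Each readout is the kinase signal remaining with compound, expressed as a percentage of the DMSO control. […]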

The test system of assay [8] is Mast/stem cell growth factor receptor Kit (Homo sapiens), P10721 [D816V]. In words: Binding affinity to human partial length KIT D816V mutant (I571 to D952 residues) expressed in bacterial expression system assessed as residual binding level at 1 uM by Kinomescan method relative to control. The essentials: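 KinomeScan active site-directed competition binding panel (468 kinases), compound tested at 1 μM. Result expressed as remaining kinase signal versus DMSO control (percent of control).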

The target in assay [9] is Ribosomal protein S6 kinase beta-1 (Homo sapiens) (UniProt P23443). In words: Binding affinity to wild-type human partial length S6K1 (M1 to S421 residues) expressed in mammalian expression system assessed as residual binding level at 1 uM by Kinomescan method relative to control.
The target in assay [10] is Testis-specific serine/threonine-protein kinase 1 (Homo sapiens) (UniProt Q9BXA7). In words: Binding affinity to wild-type human full length TSSK1B (M1 to Q367 residues) expressed in bacterial expression system assessed as residual binding level at 1 uM by Kinomescan method relative to control. The essentials:
(§3)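 KinomeScan, an active site-directed competition binding panel of 468 kinases. The test compound was at 1 μM. The readout is remaining kinase binding as a percentage of the DMSO control. Scores above 35% were treated as weak binding and not listed.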

For assay [11], the target named is Ribosomal protein S6 kinase alpha-6 (Homo sapiens) (UniProt Q9UK32). Kind of assay: Binding affinity to wild-type human partial length C-terminal RSK4 kinase domain 2 (I401 to Y711 residues) expressed in bacterial expression system assessed as residual binding level at 1 uM by Kinomescan method relative to control. The essentials:
as §3

Assay [12] concerns the target Tyrosine-protein kinase Fyn (Homo sapiens) (UniProt P06241). Kind of assay: Binding affinity to wild-type human partial length FYN (T243 to L534 residues) expressed in bacterial expression system assessed as residual binding level at 1 uM by Kinomescan method relative to control. The essentials: as §1
The target of assay [13] is SRSF protein kinase 2 (Homo sapiens) (UniProt P78362). Kind of assay: Binding affinity to wild-type human full length SRPK2 (M1 to S686 residues) expressed in bacterial expression system assessed as residual binding level at 1 uM by Kinomescan method relative to control.
SRSF protein kinase 2 (Homo sapiens), sequence (P78362 whole entry, looked up, the tested form may be a part): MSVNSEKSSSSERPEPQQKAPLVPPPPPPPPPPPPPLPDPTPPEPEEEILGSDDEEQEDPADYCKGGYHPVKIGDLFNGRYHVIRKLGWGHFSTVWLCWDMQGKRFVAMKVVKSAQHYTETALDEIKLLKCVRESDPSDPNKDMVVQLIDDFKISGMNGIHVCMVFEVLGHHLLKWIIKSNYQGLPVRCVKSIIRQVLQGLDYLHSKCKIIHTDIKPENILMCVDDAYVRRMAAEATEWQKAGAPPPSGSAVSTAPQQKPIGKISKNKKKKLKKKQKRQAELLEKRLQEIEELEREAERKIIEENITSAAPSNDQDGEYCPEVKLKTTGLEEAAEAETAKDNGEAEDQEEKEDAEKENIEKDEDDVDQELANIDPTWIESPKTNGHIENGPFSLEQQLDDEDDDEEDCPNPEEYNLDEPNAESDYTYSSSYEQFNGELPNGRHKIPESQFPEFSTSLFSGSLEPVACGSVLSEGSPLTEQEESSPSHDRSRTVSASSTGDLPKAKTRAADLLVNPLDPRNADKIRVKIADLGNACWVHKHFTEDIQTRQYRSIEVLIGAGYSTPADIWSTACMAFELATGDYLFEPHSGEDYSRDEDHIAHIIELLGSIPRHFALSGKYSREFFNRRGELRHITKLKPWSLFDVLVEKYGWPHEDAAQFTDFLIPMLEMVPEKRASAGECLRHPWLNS
Assay [14] addresses LIM domain kinase 2 (Homo sapiens) (UniProt P53671). In words: Binding affinity to wild-type human full length LIMK2 (M1 to P638 residues) expressed in bacterial expression system assessed as residual binding level at 1 uM by Kinomescan method relative to control. The essentials: as §2
In assay [15] the target is Interleukin-1 receptor-associated kinase 3 (Homo sapiens) (UniProt Q9Y616). In words: Binding affinity to wild-type human partial length IRAK3 (V147 to E596 residues) expressed in bacterial expression system assessed as residual binding level at 1 uM by Kinomescan method relative to control.
Interleukin-1 receptor-associated kinase 3 (Homo sapiens), sequence (Q9Y616 whole entry, the tested form may be a part): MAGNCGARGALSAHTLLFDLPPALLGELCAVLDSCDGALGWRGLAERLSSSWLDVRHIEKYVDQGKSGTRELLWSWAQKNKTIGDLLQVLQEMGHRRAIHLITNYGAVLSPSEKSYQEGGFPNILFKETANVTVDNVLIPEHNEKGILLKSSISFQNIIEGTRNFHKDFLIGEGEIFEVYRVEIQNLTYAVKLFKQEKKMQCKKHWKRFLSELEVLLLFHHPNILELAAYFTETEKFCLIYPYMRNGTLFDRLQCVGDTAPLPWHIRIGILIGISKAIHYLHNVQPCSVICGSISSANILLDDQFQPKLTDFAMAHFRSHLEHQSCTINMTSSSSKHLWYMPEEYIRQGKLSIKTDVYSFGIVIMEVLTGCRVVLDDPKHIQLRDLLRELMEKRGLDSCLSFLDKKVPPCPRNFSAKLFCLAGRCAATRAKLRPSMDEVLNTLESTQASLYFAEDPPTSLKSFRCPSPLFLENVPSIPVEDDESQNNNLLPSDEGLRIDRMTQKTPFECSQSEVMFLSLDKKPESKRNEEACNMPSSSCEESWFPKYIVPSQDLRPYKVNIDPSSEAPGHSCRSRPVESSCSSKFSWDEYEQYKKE
Assay [16] concerns the target Mitogen-activated protein kinase kinase kinase 9 (Homo sapiens) (UniProt P80192). In words: Binding affinity to wild-type human partial length MLK1 (V88 to W426 residues) expressed in bacterial expression system assessed as residual binding level at 1 uM by Kinomescan method relative to control.
Assay [17] concerns the target Serine/threonine-protein kinase 10 (Homo sapiens) (UniProt O94804). Kind of assay: Binding affinity to wild-type human partial length LOK (E16 to V314 residues) expressed in bacterial expression system assessed as residual binding level at 1 uM by Kinomescan method relative to control. The essentials:
as §1

Assay [18] addresses RAC-beta serine/threonine-protein kinase (Homo sapiens) (UniProt P31751). In words: Binding affinity to wild-type human partial length AKT2 expressed in bacterial expression system assessed as residual binding level at 1 uM by Kinomescan method relative to control.

LIM domain kinase 2 (Homo sapiens), sequence (P53671 whole entry, looked up, the tested form may be a part): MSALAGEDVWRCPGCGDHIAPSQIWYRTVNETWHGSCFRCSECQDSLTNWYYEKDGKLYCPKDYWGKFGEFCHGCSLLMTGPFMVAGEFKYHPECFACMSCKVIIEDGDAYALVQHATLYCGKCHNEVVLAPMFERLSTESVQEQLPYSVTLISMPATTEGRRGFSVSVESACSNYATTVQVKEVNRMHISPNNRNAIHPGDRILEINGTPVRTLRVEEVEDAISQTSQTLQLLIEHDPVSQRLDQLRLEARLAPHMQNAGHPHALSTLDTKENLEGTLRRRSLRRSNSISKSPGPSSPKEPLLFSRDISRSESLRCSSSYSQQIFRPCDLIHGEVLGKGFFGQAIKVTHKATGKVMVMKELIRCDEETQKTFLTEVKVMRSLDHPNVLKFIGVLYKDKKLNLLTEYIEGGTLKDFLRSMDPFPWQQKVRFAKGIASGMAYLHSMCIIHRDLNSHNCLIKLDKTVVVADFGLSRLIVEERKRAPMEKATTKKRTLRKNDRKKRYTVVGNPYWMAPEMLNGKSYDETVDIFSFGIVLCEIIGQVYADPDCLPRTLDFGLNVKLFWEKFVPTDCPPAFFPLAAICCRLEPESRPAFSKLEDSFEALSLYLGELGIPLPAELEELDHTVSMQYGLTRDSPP
Receptor tyrosine-protein kinase erbB-2 (Homo sapiens), sequence (P04626 whole entry, the tested form may be a part): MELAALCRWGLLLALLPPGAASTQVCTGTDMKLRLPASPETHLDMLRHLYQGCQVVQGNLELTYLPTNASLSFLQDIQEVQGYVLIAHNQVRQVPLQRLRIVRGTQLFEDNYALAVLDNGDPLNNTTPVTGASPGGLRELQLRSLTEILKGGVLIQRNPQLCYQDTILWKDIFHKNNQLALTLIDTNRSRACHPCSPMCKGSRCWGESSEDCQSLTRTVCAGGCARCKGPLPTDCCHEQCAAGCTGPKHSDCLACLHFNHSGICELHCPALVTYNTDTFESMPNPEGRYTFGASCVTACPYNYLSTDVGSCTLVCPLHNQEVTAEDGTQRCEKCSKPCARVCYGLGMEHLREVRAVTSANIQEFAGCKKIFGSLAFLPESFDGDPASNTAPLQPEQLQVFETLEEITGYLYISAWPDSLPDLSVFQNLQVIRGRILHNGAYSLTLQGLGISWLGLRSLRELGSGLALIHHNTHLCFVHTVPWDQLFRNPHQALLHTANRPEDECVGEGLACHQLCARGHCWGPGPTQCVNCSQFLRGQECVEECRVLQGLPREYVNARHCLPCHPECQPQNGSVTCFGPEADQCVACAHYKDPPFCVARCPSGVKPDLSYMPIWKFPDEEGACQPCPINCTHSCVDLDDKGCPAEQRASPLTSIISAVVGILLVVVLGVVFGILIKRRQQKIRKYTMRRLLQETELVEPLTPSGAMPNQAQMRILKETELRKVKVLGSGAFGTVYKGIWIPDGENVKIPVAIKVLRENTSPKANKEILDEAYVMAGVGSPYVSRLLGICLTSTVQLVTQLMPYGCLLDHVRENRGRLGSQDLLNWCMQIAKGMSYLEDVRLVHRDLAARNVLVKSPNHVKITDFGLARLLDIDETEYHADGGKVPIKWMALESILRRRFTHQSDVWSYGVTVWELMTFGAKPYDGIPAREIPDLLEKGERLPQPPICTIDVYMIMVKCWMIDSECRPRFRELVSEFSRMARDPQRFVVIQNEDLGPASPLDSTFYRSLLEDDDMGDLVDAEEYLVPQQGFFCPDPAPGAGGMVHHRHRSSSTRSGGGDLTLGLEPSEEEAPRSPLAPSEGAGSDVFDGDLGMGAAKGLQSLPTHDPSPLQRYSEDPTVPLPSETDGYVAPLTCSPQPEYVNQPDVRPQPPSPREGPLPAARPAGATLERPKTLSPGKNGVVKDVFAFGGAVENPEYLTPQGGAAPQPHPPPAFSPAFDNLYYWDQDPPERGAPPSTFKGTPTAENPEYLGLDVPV
Mitogen-activated protein kinase kinase kinase 9 (Homo sapiens), sequence (P80192 whole entry, looked up, the tested form may be a part): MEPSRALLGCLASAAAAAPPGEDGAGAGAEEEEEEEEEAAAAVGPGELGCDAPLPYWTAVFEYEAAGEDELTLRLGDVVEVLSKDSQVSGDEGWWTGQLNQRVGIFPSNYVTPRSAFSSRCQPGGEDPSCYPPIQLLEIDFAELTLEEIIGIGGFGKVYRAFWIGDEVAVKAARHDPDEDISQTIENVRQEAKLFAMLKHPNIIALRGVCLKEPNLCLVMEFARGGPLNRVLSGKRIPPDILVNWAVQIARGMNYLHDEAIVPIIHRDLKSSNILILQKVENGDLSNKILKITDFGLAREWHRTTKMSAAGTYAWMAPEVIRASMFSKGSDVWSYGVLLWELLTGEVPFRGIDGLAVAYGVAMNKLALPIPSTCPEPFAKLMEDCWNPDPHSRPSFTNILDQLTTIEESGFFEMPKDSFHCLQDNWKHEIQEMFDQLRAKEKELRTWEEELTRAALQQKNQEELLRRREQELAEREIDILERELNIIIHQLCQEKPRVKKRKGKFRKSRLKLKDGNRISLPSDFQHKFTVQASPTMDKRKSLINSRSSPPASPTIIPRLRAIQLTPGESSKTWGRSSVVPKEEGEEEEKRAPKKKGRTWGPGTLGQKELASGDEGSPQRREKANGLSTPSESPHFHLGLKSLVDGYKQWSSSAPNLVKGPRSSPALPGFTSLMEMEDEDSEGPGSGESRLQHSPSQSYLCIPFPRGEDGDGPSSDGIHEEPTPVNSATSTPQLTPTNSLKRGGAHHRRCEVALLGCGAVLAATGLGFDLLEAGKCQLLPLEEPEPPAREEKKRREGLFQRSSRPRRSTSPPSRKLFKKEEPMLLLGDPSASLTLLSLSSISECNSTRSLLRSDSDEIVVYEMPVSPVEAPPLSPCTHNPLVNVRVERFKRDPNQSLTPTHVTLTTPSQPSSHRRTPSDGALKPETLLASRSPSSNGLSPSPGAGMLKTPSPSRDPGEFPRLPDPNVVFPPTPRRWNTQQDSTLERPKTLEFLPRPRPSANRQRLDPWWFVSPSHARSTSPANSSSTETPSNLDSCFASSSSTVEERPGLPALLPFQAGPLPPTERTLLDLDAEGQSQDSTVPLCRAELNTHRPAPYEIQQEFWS
NUAK family SNF1-like kinase 2 (Homo sapiens), sequence (Q9H093 whole entry, the tested form may be a part): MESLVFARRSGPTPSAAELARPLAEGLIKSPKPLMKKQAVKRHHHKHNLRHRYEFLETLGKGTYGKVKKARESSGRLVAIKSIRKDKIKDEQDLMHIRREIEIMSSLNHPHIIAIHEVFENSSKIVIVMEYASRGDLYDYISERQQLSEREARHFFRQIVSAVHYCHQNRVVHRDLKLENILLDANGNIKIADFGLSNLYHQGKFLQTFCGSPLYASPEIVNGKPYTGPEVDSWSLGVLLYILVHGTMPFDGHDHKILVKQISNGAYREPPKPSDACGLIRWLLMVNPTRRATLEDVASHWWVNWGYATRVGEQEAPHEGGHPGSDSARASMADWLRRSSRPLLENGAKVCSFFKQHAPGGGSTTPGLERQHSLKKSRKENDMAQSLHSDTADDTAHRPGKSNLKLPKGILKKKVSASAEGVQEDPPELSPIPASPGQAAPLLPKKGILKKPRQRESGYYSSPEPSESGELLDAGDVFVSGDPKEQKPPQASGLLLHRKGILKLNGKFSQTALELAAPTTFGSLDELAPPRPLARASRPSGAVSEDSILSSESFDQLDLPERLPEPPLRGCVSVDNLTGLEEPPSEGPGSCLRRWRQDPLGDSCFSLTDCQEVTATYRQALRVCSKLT

`C=CC(=O)Nc1ccccc1Nc1nc(Nc2ccc(N3CCN(C)CC3)cc2)ncc1C(=O)Nc1c(C)cccc1Cl`: the Activity in assay [1] turned out to be 86%; in assay [2], 68%; in assay [3], 63%; in assay [4] it was 92%; in [5], 64%; in assay [6], 100%. Further, the Activity was determined as 100% in assay [7]; 100% in assay [8]; 95% in assay [9]; 86% in assay [10]; 96% in assay [11]; 2% in assay [12]. Besides, the Activity came out at 100% in assay [13]; 100% in [14]; 100% in assay [15]; 100% in [16]; 96% in assay [17]; 100% in [18].
